Measured values: BindingDB's records for doi:10.1016/j.bmc.2022.116974 (University of Maryland, 2022)

Target: Galectin-3 (Homo sapiens, UniProt P17931)
Assay: Binding affinity to human galectin 3 by surface plasma resonance analysis
Procedure, shortened: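 Recombinant human Gal-3 amine-coupled to a CM5 chip (about 1000 RU) with an ethanolamine reference channel. Analytes were serially diluted in 0.01 M HEPES pH 7.4, 0.15 M NaCl and 0.005% P20, then run at 25 °C and 30 μL/min with 120 s association and 300 s dissociation, followed by 3 M MgCl2 regeneration. EC50 was taken from the fitted binding curve.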

Sequence of Galectin-3 (P17931 whole entry): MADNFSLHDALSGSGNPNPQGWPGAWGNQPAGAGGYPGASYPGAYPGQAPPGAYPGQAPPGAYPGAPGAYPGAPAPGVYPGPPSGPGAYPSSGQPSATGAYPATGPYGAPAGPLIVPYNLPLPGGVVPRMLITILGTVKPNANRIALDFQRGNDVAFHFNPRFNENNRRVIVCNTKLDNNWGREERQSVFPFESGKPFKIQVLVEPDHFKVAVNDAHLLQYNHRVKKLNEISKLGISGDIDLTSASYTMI

EC50, > 1 mM:
[N-]=[N+]=NCCOCCOCCO[C@@H]1O[C@H](CO)[C@@H](O[C@@H]2O[C@H](CO)[C@H](O)[C@H](O)[C@H]2O)[C@H](O)[C@H]1O
CC(=O)N[C@H]1[C@@H](OCCOCCOCCN=[N+]=[N-])O[C@H](CO)[C@H](O)[C@@H]1O
CC(=O)N[C@H]1[C@@H](OCCOCCOCCN=[N+]=[N-])O[C@H](CO)[C@H](O)[C@@H]1O[C@@H]1O[C@H](CO)[C@H](O)[C@H](O)[C@H]1O
